SMILES strings stand for the structures. A number with no mark means an inactive call. Records with an inconclusive call do not appear. Calls of active or inactive are those of the source.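 How the source made its calls, unless noted: active means viability at or below 27.92% in each of two runs, the all-compound median minus 4 SD; inconclusive means no clear call, values can overlap the other calls; inactive means the rest.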

Consider 22 compounds from PubChem BioAssay.

The nature of test [1]: OD615 S. cerevisiae growth inhibition, permissive medium, pilot counter-assay, permissive growth control for S. cerevisiae lifespan shortening project (AID 705;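 active means growth inhibition above 25% in both replicates, a cutoff set 3 SD above the mean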). To be noted: OD615, 24 h, at 10 µM, stronger effect = higher value. In outline:
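Test system: Saccharomyces cerevisiae strain carrying genetically modified DeaD replicative-lifespan system; buffer or medium: SC raffinose/galactose permissive medium; dosing: one dose 10 µM, DMSO 0.25% final; times: 24 h exposure, 30 °C; measured by: OD at 615 nm; read-out basis: growth inhibition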

Test [2] can be described thus: Restrictive medium S. cerevisiae growth inhibition, OD615, pilot screen of yeast lifespan reduction project, restrictive growth control (AID 706;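 active means growth inhibition above a set limit, 3 SD over mean compound inhibition, in both replicates, cut at about 43% in these data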;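 further: modified DeaD lifespan yeast strain shifted to restrictive glucose medium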). To be noted: OD615, 48 h, at 10 µM, stronger effect = higher value. An outline of the steps:
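material = engineered S. cerevisiae DeaD strain | buffer or medium = glucose-based CSMM-D restrictive medium | dosing = one concentration, 10 µM final, 0.25% DMSO | schedule = 4 h pre-growth plus 48 h compound exposure, 30 °C | detection = OD615 absorbance reading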

Test [3] in a line: viability gain of MRP-1-high H69AR cells under doxorubicin, pilot screen, MRP-1 activator project, CellTiter-Glo, duplicate (AID 807;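 active means viability increase at or above a cutoff of the median across tested compounds plus 3 SD, cut at about 8.5% in these data, passing the limit was not always enough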;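 further: compound pretreatment 18-22 h then 72 h combined with doxorubicin; 0% = doxorubicin alone and 100% = vehicle without doxorubicin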). To be noted: H69AR viability with doxorubicin, CellTiter-Glo luminescence; at 10 µM; stronger effect = higher value.
Test [4] can be described thus: growth suppression of beta-catenin knockout HCT116, pilot screen, human colon tumor cells (AID 823;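 active means cell viability at or below a set limit in both duplicate runs, the limit being the all-compound median minus 4 SD, cut at about 23% in these data, passing the limit was not always enough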;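 further: 0% = wells killed by 20 µM Hyamine and 100% = untreated DMSO cell wells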). Conditions: CellTiter-Glo, 60 h, at 10 µM, stronger effect = lower value. A general note: In ATP-based viability assays light output follows the ATP content of the culture.
Test [5] is described as follows: growth suppression of PTEN-deleted HCT116, pilot screen, cell-based, HCT116 clonal line, CellTiter-Glo (AID 824).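 Further: 0% = 20 µM Hyamine control and 100% = vehicle cell control.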 Conditions: 60 h, at 10 µM, stronger effect = lower value.
A short description of test [6]: inhibitors of the yeast RAM network, pilot screen, dse1pr::URA3 reporter, 5-FOA selection (AID 869;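 active means inhibition over a set limit, the all-compound mean plus 3 SD, in both replicate runs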;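 further: 0% = DMSO wells with no growth and 100% = 10 µM 1-NA-PP1 with full growth; RAM network block rescues cells from 5-FOA so hits raise OD615 growth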). To be noted: S. cerevisiae dse1pr::URA3 5-FOA growth, OD615, 2 d; at 10 µM; stronger effect = higher value; strain carries analog-sensitive mutant Cbk1 kinase.
A short description of test [7]: RAM signaling pathway blockade in yeast – S. cerevisiae, Pdr1DBD-CYC8 efflux-inhibited sensitized strain, primary screen (AID 1298;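 active means RAM network inhibition above 8.4% in each of two replicates, 3 SD over the compound average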;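 further: 0% = DMSO untreated cells without growth and 100% = 10 µM 1-NA-PP1 full growth; higher means more yeast growth rescued from 5-FOA killing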). Conditions: S. cerevisiae cbk1-as DSE1-URA3 strain, 5-FOA growth OD615, 2 d; at 50 µM; stronger effect = higher value.

Usually viability stands for a read-out of living cells in per cent, often relative to untreated cells. Usually inhibition stands for the change of the read-out against control, counted positive when it falls. As to `O=C(NCCc1ccccc1)C1CCN(C(=O)c2sccc2-n2cccc2)CC1`, the figures for the growth inhibition in test [1] and in test [2] were -0.295% and -8.75%, respectively. Moreover, the viability increase in test [3] is -1.15%. The viability in test [4] is 101%; in test [5], 93.8%. In addition, in test [6], the inhibition is 3.48%. In addition, the RAM network inhibition in test [7] was 4%.
On to `CCOC(=O)Cc1c(C)nc2c(-c3ccccc3)c[nH]n2c1=O`, for which the growth inhibition in test [1] was -9.38%; in test [2] it was -14.3%. Moreover, the viability increase in test [3] was -5.95%. The values for the viability in test [4] and in test [5] were 76.8% and 76.5%, respectively. Also, the inhibition in test [6] was 1.96%. Further, the RAM network inhibition in test [7] was 10.5%.
Turning to `CCOC(=O)C1C(C)N=C2SCC(=O)N2C1c1cccc(Br)c1` (centres undefined), the growth inhibition in test [1] was 9.43%; in test [2], 51.2% (active). Besides, the viability increase in test [3] is -0.84%. In addition, the viability was 86.4% in test [4] and 93.2% in test [5]. In addition, the inhibition in test [6] was 0.36%. Moreover, the RAM network inhibition in test [7] was 3.99%.
Consider `Cc1cc2ncn(C3CC(=O)N(Cc4ccc(N5CCCC5=O)cc4)C3=O)c2cc1C` (centres undefined), for which the growth inhibition in test [1] is -7.9%; in test [2] it was 13.8%. In addition, the viability increase in test [3] was -0.37%. Further, the figures for the viability in test [4] and in test [5] were 97.9% and 98.5%, respectively. In test [6], the inhibition was 0.14%. Further, the RAM network inhibition in test [7] was 1.48%.
As to `COc1ccc(Nc2oc(-c3ccccc3Cl)nc2C#N)cc1`, the growth inhibition in test [1] is 9.48%; in test [2] it was 0.98%. Besides, in test [3], the viability increase is -8%. In addition, the viability in test [4] is 6.01% (active); in test [5], 8.29% (active). Also, the inhibition in test [6] was 1.94%. Besides, the RAM network inhibition in test [7] is 7.73%.
With `COc1cccc(NC(=O)Cn2cnc3sc(C)c(S(=O)(=O)N4CCN(C)CC4)c3c2=O)c1`, the growth inhibition was -17.7% in test [1] and -24.1% in test [2]. For the same compound, the viability increase in test [3] was -1.93%. In addition, the viability was 89% in test [4] and 83.2% in test [5]. The inhibition in test [6] is 1.76%. Moreover, the RAM network inhibition in test [7] is 1.09%.
As to `O=C(CSc1nnnn1-c1ccccc1)CSc1nnnn1-c1ccccc1`, the growth inhibition in test [1] was -7.66%; in test [2], 1.63%. In test [3], the viability increase was -5.63%. Also, the viability in test [4] was 92.6%; in test [5] it was 90.1%. For the same compound, the inhibition in test [6] was 2.98%. Further, the RAM network inhibition in test [7] is 7.19%.
Take `CC(=O)C1=C(C)NC(SCC(=O)c2ccc(C)cc2)=C(C#N)C1c1ccco1` (centres undefined): the growth inhibition in test [1] was -5.27%; in test [2], 32.5%. In addition, the viability increase in test [3] was -6.5%. The viability in test [4] was 49.2%; in test [5] it was 52.7%. The inhibition in test [6] was 4.71%. Besides, the RAM network inhibition in test [7] is 2.93%.
For the compound `O=C(NC1CCCc2ccccc21)c1cccnc1` (centres undefined), the results for the growth inhibition in test [1] and in test [2] were -4.71% and -1.41%, respectively. For the same compound, the viability increase in test [3] is -1.04%. The viability in test [4] is 91.4%; in test [5], 93%. In addition, the inhibition in test [6] is 1.98%. For the same compound, the RAM network inhibition in test [7] was 0.22%.
Regarding `Cc1ccc2oc(=O)n(CC(=O)O)c2c1`, the growth inhibition in test [1] was -6.32%; in test [2] it was 5.35%. The viability increase in test [3] is -0.21%. For the same compound, the viability in test [4] was 98.6%; in test [5], 93.7%. For the same compound, the inhibition in test [6] is 1.27%. For the same compound, in test [7], the RAM network inhibition was -1.2%.
For the compound `CCOCCn1c(SCc2ccc(F)cc2)nc2c1c(=O)[nH]c(=O)n2C`, the values for the growth inhibition in test [1] and in test [2] were -4.31% and 5.57%, respectively. Also, in test [3], the viability increase was -2.04%. Further, the viability in test [4] was 99%; in test [5], 94.3%. The inhibition in test [6] is -0.925%. Also, the RAM network inhibition in test [7] is -0.32%.
Regarding `CCCN(CCC)C(=O)CCS(=O)(=O)c1cccc2nsnc12`, the growth inhibition is -9.5% in test [1] and -18.6% in test [2]. In test [3], the viability increase was -1.95%. Further, the viability in test [4] is 96.3%; in test [5], 98.2%. Moreover, in test [6], the inhibition is 1.15%. In test [7], the RAM network inhibition is 2.25%.
On to `O=C(COC(=O)c1cnccn1)c1ccc2c(c1)CCCC2`, for which the growth inhibition in test [1] is -11.3%; in test [2], -17.1%. Further, the viability increase in test [3] is -1.19%. Further, the values for the viability in test [4] and in test [5] were 91.9% and 88.6%, respectively. Further, the inhibition in test [6] is 1.32%. In addition, in test [7], the RAM network inhibition is 1.14%.
Consider `Cc1ccc2c(c1)C(c1ccccc1)N(C(=O)c1ccc(Br)o1)CC(=O)N2` (centres undefined), for which the values for the growth inhibition in test [1] and in test [2] were -8.12% and -8.66%, respectively. Moreover, in test [3], the viability increase is -3.95%. The values for the viability in test [4] and in test [5] were 76.4% and 77.9%, respectively. Moreover, the inhibition in test [6] was -0.275%. For the same compound, the RAM network inhibition in test [7] is 2.72%.
Turning to `CCOc1ccc(N(CC(=O)Nc2ccccc2)S(C)(=O)=O)cc1`, the growth inhibition is 0.69% in test [1] and -1.96% in test [2]. For the same compound, in test [3], the viability increase was -1.68%. The viability was 102% in test [4] and 97.4% in test [5]. The inhibition in test [6] is -0.325%. In addition, the RAM network inhibition in test [7] was 4.68%.
As for `CCOC(=O)C1CCN(S(=O)(=O)c2ccc3c4c(cccc24)C(=O)N3)CC1`, the growth inhibition in test [1] was -4.42%; in test [2] it was -7.67%. Also, the viability increase in test [3] is -3.39%. Also, the viability in test [4] is 96.5%; in test [5], 85.7%. Also, the inhibition in test [6] was 1.76%. Besides, the RAM network inhibition in test [7] is 2.83%.
Turning to `CCOC(=O)c1ccc(NC(=O)C2C3C=CC(C3)C2C(=O)O)cc1` (centres undefined), the growth inhibition is 5.27% in test [1] and 5.33% in test [2]. Further, the viability increase in test [3] was 0.55%. Besides, the viability in test [4] is 98.5%; in test [5], 106%. The inhibition in test [6] is 0.29%. Besides, in test [7], the RAM network inhibition was 1.09%.
On to `O=C(O)CC(CNS(=O)(=O)c1ccccc1)c1ccccc1` (centres undefined), for which the growth inhibition in test [1] is -1.83%; in test [2], 1.5%. For the same compound, the viability increase in test [3] is 0.76%. Further, the viability is 100% in test [4] and 98.6% in test [5]. Besides, the inhibition in test [6] was 1.54%. Besides, in test [7], the RAM network inhibition was -0.36%.
On to `COc1ccc(CNC(=O)CS(=O)Cc2nc(-c3ccc(C)cc3)oc2C)cc1` (centres undefined), for which the growth inhibition was -5.34% in test [1] and 0.735% in test [2]. Besides, in test [3], the viability increase was -2.44%. The viability in test [4] was 86.9%; in test [5], 93.4%. Besides, the inhibition in test [6] is 1.39%. Further, the RAM network inhibition in test [7] was 5.95%.
`CCN(Cc1ccccc1)C(=O)CSc1nc(C)cc(C)c1C#N`: the results for the growth inhibition in test [1] and in test [2] were -12.8% and -2.79%, respectively. Also, the viability increase in test [3] is 4.58%. Further, the values for the viability in test [4] and in test [5] were 104% and 87.3%, respectively. In test [6], the inhibition is 2.48%. Also, the RAM network inhibition in test [7] was 0.99%.
On to `CC(=O)c1c(C)nc2ccc(Br)cc2c1C(=O)O`, for which the growth inhibition in test [1] was -10.2%; in test [2], 8.3%. The viability increase in test [3] was -1.9%. In addition, the values for the viability in test [4] and in test [5] were 98.2% and 97.4%, respectively. Moreover, the inhibition in test [6] is 1.79%. The RAM network inhibition in test [7] is 1.15%.
For `CC(=O)c1c(C)cc(C)c(CSc2nc(C)cc(=O)[nH]2)c1C`, the growth inhibition is 2.49% in test [1] and 19.8% in test [2]. For the same compound, in test [3], the viability increase was 0.08%. Moreover, the viability was 83% in test [4] and 74.2% in test [5]. The inhibition in test [6] is 0.245%. Further, the RAM network inhibition in test [7] is 2.49%.
